From ChEMBL document CHEMBL1139334, “Discovery of novel analgesic and anti-inflammatory 3-arylamine-imidazo[1,2-a]pyridine symbiotic prototypes” (Bioorg Med Chem, 2009)
Active and inactive are the calls of the source. The rule behind the calls is not given here.

Legend:
Mus musculus [1] = test: Analgesic activity in Swiss mouse assessed as inhibition of acetic acid-induced abdominal constriction at 100 umol/kg, po administered 1 hr before acetic acid challenge; assay type: functional; details: Abdomen
Summary of the method: (§1)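 Swiss mice (18–23 g) received compounds orally as a suspension in 5% arabic gum in saline; controls received an equal volume of vehicle. After 1 h, 0.6% acetic acid (0.1 ml/10 g) was given ip. Constrictions were counted for 20 min, starting 10 min after injection. Results are % inhibition versus vehicle; N = 7–10 per group; mean ± SEM; one-way ANOVA with Dunnett test.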

Rattus norvegicus [2] = test: Antihyperalgesic activity in Wistar rat assessed as inhibition of capsaicin-induced thermal hyperalgesia at 100 umol/kg, po; assay type: functional, organism-based
Summary of the method: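 Fasted Wistar rats of both sexes (150–200 g) had basal and acclimatization withdrawal latencies recorded on a 52 °C hot plate. Compound was given orally 1 h before an intraplantar injection of 5% capsaicin in DMSO into the right hind paw. Right hind paw withdrawal latency was timed by chronometer at 2, 5, 10, 30 and 60 min post-challenge.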

Rattus norvegicus [3] = test: Antiinflammatory activity in Wistar rat assessed as inhibition of carrageenan-induced paw edema at 100 umol/kg, po measured 3 hrs post carrageenan challenge; assay type: functional
Summary of the method: (§2)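 Fasted Wistar rats of both sexes (150–200 g) were dosed orally with a suspension in 5% arabic gum in saline; controls received vehicle. After 1 h, 1% carrageenan (0.1 ml, […]) was injected subplantarly into the right hind paw and sterile saline into the left. Paw volumes were read by glass plethysmometer 3 h later. Edema is the carrageenan-minus-saline paw volume; results are % inhibition versus vehicle.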

Rattus norvegicus [4] = test: Antiinflammatory activity in po dosed Wistar rat assessed as inhibition of carrageenan-induced paw edema measured 3 hrs post carrageenan challenge; assay type: functional; summary of the method: as §2
[5] = molecular target: T1, Prostaglandin G/H synthase 2 (Homo sapiens, UniProt P35354); test: Inhibition of PGHS2 in human whole blood assessed as inhibition of TXB2 production by radioimmunoassay; assay type: tissue-based
T1 sequence (P35354 whole entry): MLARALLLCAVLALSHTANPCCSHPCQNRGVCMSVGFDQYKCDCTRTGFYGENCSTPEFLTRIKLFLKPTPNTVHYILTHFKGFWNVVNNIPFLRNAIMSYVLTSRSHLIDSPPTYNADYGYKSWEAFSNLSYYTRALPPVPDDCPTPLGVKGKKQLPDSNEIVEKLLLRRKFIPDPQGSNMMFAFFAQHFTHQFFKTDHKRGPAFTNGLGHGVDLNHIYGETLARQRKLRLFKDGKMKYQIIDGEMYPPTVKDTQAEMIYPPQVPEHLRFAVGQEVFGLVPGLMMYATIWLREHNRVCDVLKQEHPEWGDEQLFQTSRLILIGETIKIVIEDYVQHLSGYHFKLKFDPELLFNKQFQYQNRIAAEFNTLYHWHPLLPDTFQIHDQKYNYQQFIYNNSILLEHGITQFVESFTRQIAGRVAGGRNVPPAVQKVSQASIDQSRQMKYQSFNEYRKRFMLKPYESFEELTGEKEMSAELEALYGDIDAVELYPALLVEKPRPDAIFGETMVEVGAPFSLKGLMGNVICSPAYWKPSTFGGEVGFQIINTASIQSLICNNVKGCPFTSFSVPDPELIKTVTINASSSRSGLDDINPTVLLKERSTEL

Mus musculus [6] = test: Analgesic activity in po dosed Swiss mouse assessed as inhibition of acetic acid-induced abdominal constriction administered 1 hr before acetic acid challenge; assay type: functional; details: Abdomen; summary of the method: as §1

Structure (SMILES) | inhibition in vivo at 100 µmol/kg (Mus musculus [1]) [%] | Activity (Rattus norvegicus [2]) | inhibition in vivo at 100 µmol/kg (Rattus norvegicus [3]) [%] | ED50 (Rattus norvegicus [4]) [µmol/kg] | IC50 [5] [µM] | ED50 (Mus musculus [6]) [µmol/kg]
CS(=O)(=O)c1ccc(-c2nc3ccccn3c2Nc2ccccc2)cc1 | 7.4 | inactive | 28.2 | – | – | –
CS(=O)(=O)c1ccc(Nc2c(-c3ccccn3)nc3ccccn23)cc1 | 33.7 | Active | 18.5 | – | – | –
c1ccc(Nc2c(-c3ccncc3)nc3ccccn23)cc1 | 13 | Active | 49.9 | 11.5 | – | –
c1ccc(Nc2c(-c3ccccn3)nc3ccccn23)cc1 | -3 | Active | 33.4 | – | 18.5 | –
c1ccc(Nc2c(-c3ccccc3)nc3ccccn23)cc1 | 10.8 | Active | 63.9 | 14.5 | – | –
COc1ccc(Nc2c(-c3ccc(S(C)(=O)=O)cc3)nc3ccccn23)cc1 | 53 | inactive | 41.7 | 8.7 | 2.8 | 22.7
CS(=O)(=O)c1ccc(-c2nc3ccccn3c2Nc2ccccn2)cc1 | 22.2 | Active | 17.2 | – | – | –
Cc1ccc(-c2cc(C(F)(F)F)nn2-c2ccc(S(N)(=O)=O)cc2)cc1 [CELECOXIB] | 46.1 | – | 30 | 87.7 | – | 247
CS(=O)(=O)c1ccc(Nc2c(-c3ccncc3)nc3ccccn23)cc1 | 33.6 | Active | 1.8 | – | – | –
